Test results from ChEMBL document CHEMBL1649384, “Synthesis and antiproliferative activity of novel symmetrical alkylthio- and alkylseleno-imidocarbamates” (Eur J Med Chem, 2011).

Legend:
MCF7 = assay: Cytotoxicity against human MCF7 cells after 72 hrs by MTT assay; type: functional; details: MCF7, 72 h
Procedure, shortened: (§1)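 Cells seeded per well: Hep-G2 1×10⁴, HT-29 4×10³, K-562 4×10³, MCF-7 1.2×10⁴, MCF-10A 7×10³, PC-3 2×10³. MCF-10A were grown in supplemented MEBM at 37 °C, 5% CO₂. Five concentrations were tested between 0.01 and 100, with 72 h exposure. Formazan was read by A590. GI₅₀ was taken relative to untreated controls, from at least three independent experiments.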

HT-29 = assay: Cytotoxicity against human HT-29 cells after 72 hrs by MTT assay; type: functional; details: HT-29, 72 h; for CC50: read-out: LC50 (the source's name); procedure, shortened: as §1
K562 = assay: Cytotoxicity against human K562 cells after 72 hrs by MTT assay; type: functional; details: K562, 72 h; for CC50: read-out: LC50 (the source's name); procedure, shortened: as §1
HepG2 = assay: Cytotoxicity against human HepG2 cells after 72 hrs by MTT assay; type: functional; details: HepG2, 72 h; for CC50: read-out: LC50 (the source's name); procedure, shortened: as §1
PC-3 = assay: Cytotoxicity against human PC3 cells after 72 hrs by MTT assay; type: functional; details: PC-3, 72 h; for CC50: read-out: LC50 (the source's name); procedure, shortened: as §1
[1] = Cytotoxicity against human MCF10A cells after 72 hrs by MTT assay; type: cell-based, MCF-10A; details: for GI50 at 72 h: MCF10A cells; for LC50 / TGI: mcf-10a, 72 h; procedure, shortened: as §1

SMILES	GI50 (MCF7)	LC50 (MCF7)	TGI (MCF7)	GI50 (HT-29)	TGI (HT-29)	CC50 (HT-29)	GI50 (K562)	TGI (K562)	CC50 (K562)	GI50 (HepG2)	TGI (HepG2)	CC50 (HepG2)	GI50 (PC-3)	TGI (PC-3)	CC50 (PC-3)	GI50 at 72 h [1]	LC50 [1]	TGI [1]
CS/C(=N\C(=O)c1c2ccccc2nc2ccccc12)NC(=O)c1c2ccccc2nc2ccccc12	27.7 µM	> 100 µM	> 100 µM	69.2 µM	> 100 µM	> 100 µM	45 µM	76 µM	> 100 µM	90.2 µM	> 100 µM	> 100 µM	51.1 µM	87.3 µM	> 100 µM	1 µM	> 100 µM	> 100 µM
C[Se]/C(=N\C(=O)c1cc2ccccc2s1)NC(=O)c1cc2ccccc2s1	5.07 µM	80.6 µM	32.7 µM	5.62 µM	> 100 µM	> 100 µM	32.4 µM	61 µM	89.5 µM	9.59 µM	41 µM	73.3 µM	37.2 µM	65.6 µM	94 µM	0.49 µM	73.21 µM	34.65 µM
C[Se]/C(=N\C(=O)c1ccc2c(c1)OCO2)NC(=O)c1ccc2c(c1)OCO2	0.99 µM	> 100 µM	52.8 µM	0.53 µM	> 100 µM	> 100 µM	9.23 µM	46.3 µM	85.2 µM	5.84 µM	23.6 µM	73.1 µM	4.24 µM	36.8 µM	> 100 µM	5.58 µM	> 100 µM	45.97 µM
C[Se]/C(=N\C(=O)c1c2ccccc2nc2ccccc12)NC(=O)c1c2ccccc2nc2ccccc12	73.9 µM	> 100 µM	> 100 µM	7.63 µM	> 100 µM	> 100 µM	27.2 µM	61 µM	94.8 µM	22.3 µM	52.4 µM	82.5 µM	41.3 µM	80.1 µM	> 100 µM	18.2 µM	88.31 µM	53.28 µM
O=C(/N=C(/NC(=O)c1ccco1)[Se]Cc1ccccc1)c1ccco1	8.8 µM	> 100 µM	58 µM	7.19 µM	89.1 µM	89.1 µM	9.53 µM	44.2 µM	80.6 µM	7.65 µM	39.5 µM	76.5 µM	30.5 µM	57.6 µM	84.8 µM	8.8 µM	> 100 µM	57.98 µM
O=C(/N=C(/NC(=O)c1cccs1)[Se]Cc1ccccc1)c1cccs1	72.5 µM	> 100 µM	> 100 µM	55.1 µM	> 100 µM	> 100 µM	29.5 µM	58.5 µM	87.4 µM	34.7 µM	58.1 µM	81.5 µM	49.9 µM	> 100 µM	> 100 µM	72.5 µM	> 100 µM	> 100 µM
O=C(/N=C(/NC(=O)c1sccc1Cl)[Se]Cc1ccccc1)c1sccc1Cl	3.68 µM	> 100 µM	28.3 µM	6.51 µM	> 100 µM	> 100 µM	7.63 µM	95.8 µM	> 100 µM	4.42 µM	45.5 µM	> 100 µM	52.7 µM	> 100 µM	> 100 µM	3.68 µM	> 100 µM	28.33 µM
O=C(/N=C(/NC(=O)c1csc([N+](=O)[O-])c1)[Se]Cc1ccccc1)c1csc([N+](=O)[O-])c1	24.4 µM	83.8 µM	54.1 µM	9.25 µM	> 100 µM	> 100 µM	23.5 µM	55.8 µM	88.2 µM	34.1 µM	62.8 µM	91.6 µM	35.9 µM	69.2 µM	> 100 µM	24.4 µM	83.76 µM	54.1 µM
O=C(/N=C(/NC(=O)c1ccno1)[Se]Cc1ccccc1)c1ccno1	7.8 µM	> 100 µM	> 100 µM	6.82 µM	> 100 µM	> 100 µM	20 µM	57.3 µM	94.7 µM	9.12 µM	58.9 µM	> 100 µM	53.1 µM	> 100 µM	> 100 µM	7.8 µM	> 100 µM	> 100 µM
